# In ChEMBL document CHEMBL3804799, “Synthesis and Biological Evaluation of Novel σ1 Receptor Ligands for Treating Neuropathic Pain: 6-Hydroxypyridazinones” (J Med Chem, 2016):
# What was measured:
# Mus musculus [1] = assay: Antinociceptive activity in Kun Ming mouse assessed as paw licking time in delayed pain response phase at 80 mg/kg, ig administered 15 mins prior to formalin challenge measured after 15 to 45 mins post formalin dosing; type: functional
# Method in brief: (§1)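 Mice received 20 μL of 2.5% formalin (0.92% formaldehyde) in the dorsal right hind paw. Time spent licking or biting the paw was scored at 0–5 min (phase I) and 15–45 min (phase II), with a mirror behind the glass cylinder. Vehicle was 30% PEG 400 at 10 mL/kg, given 15 min before formalin. n = 10–12 per group. % antinociception = (LT_V − LT_D)/LT_V × 100.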
# Mus musculus [2] = assay: Antinociceptive activity in Kun Ming mouse assessed as paw biting time in delayed pain response phase at 80 mg/kg, ig administered 15 mins prior to formalin challenge measured after 15 to 45 mins post formalin dosing; type: functional; method in brief: as §1
# Rattus norvegicus [3] = assay: Antiallodynic activity in po dosed Sprague-Dawley rat chronic constriction injury-induced neuropathic pain model assessed as inhibition of mechanical allodynia administered as single dose on day 15th post surgery by Von frey test; type: functional
# Method in brief: (§2)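 Sciatic nerve CCI in SD rats (Bennett–Xie) under 5% chloral hydrate: four loose 4-0 silk ligatures on the right sciatic nerve, about 1 cm proximal to the trifurcation. Oral dosing in 0.5% methylcellulose (10 mL/kg), twice daily on days 15–18. Testing followed the first dose on day 15 and the last dose on day 18. Mechanical withdrawal threshold by von Frey up–down method, four samplings averaged. 10 rats/group.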
# Rattus norvegicus [4] = assay: Antiallodynic activity in po dosed Sprague-Dawley rat chronic constriction injury-induced neuropathic pain model assessed as inhibition of mechanical allodynia administered as bid on day 15th and 18th post surgery by Von frey test; type: functional; method in brief: as §2
# Rattus norvegicus [5] = assay: Antiallodynic activity in po dosed Sprague-Dawley rat chronic constriction injury-induced neuropathic pain model assessed as inhibition of thermal hypersensitivity administered as single dose on day 15th post surgery by plantar test; type: functional
# Method in brief: (§3)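 CCI or sham SD rats, 10 per group, dosed orally in 0.5% methylcellulose (10 mL/kg) twice daily on days 15–18. Tested after the first dose on day 15 and the last dose on day 18. Plantar test: after 30 min acclimation on a glass floor, radiant heat was applied under the hind paw and withdrawal latency recorded. 30 s cutoff; mean of four samplings.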
# Rattus norvegicus [6] = assay: Antiallodynic activity in po dosed Sprague-Dawley rat chronic constriction injury-induced neuropathic pain model assessed as inhibition of thermal hypersensitivity administered as bid on day 15th and 18th post surgery by plantar test; type: functional; method in brief: as §3
# Rattus norvegicus [7] = assay: Effect on mechanical allodynia in sham-operated Sprague-Dawley rat at 20 to 80 mg/kg, po administered as bid on days 15th to 18th; type: ADME, organism-based; conditions: in vivo; method in brief: as §2
# Rattus norvegicus [8] = assay: Effect on thermal hypersensitivity in sham-operated Sprague-Dawley rat at 20 to 80 mg/kg, po administered as bid on days 15th to 18th; type: ADME, organism-based; conditions: in vivo; method in brief: as §3
# Mus musculus [9] = type: toxicity, organism-based, Kun Ming; conditions: in vivo, po, 40 mg/kg
# Mus musculus [10] = type: toxicity, organism-based, Kun Ming; conditions: in vivo, po, 80 mg/kg
# Mus musculus [11] = type: toxicity, organism-based, Kun Ming; conditions: in vivo, po, 160 mg/kg
# [12] = Tmax in Sprague-Dawley rat at 80 mg/kg, po administered through gavage by LC-MS/MS analysis; type: ADME, organism-based; conditions: in vivo
# Method in brief: (§4)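 SD rats, n = 3/group. Dosing was either 5 mg/kg iv via tail vein in saline or 80 mg/kg by oral gavage as a suspension in 0.5% methylcellulose. Serial tail-vein blood was drawn into heparinized tubes at 0.5, 1, 2, 3, 4, 5, 6, 8 and 24 h. Plasma was separated, proteins precipitated with acetonitrile, and samples analysed by LC/MS.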
# [13] = Clearance in Sprague-Dawley rat at 5 mg/kg, iv by LC-MS/MS analysis; type: ADME, organism-based; conditions: in vivo; method in brief: as §4
# [14] = AUC (0 to last) in Sprague-Dawley rat at 80 mg/kg, po administered through gavage by LC-MS/MS analysis; type: ADME, organism-based; design: dose 80 mg/kg, time 0 - last, route oral; conditions: in vivo
# Method in brief: (§5)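 Oral gavage to rats (n = 3/group), 80 mg/kg as suspension in 0.5% methylcellulose. Blood drawn serially from lateral tail vein into heparinized tubes at 30 min and 1, 2, 3, 4, 5, 6, 8 and 24 h. Plasma obtained by centrifugation, acetonitrile protein precipitation, LC/MS quantification.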
# [15] = AUC (0 to last) in Sprague-Dawley rat at 5 mg/kg, iv by LC-MS/MS analysis; type: ADME, organism-based; design: dose 5 mg/kg, route intravenous, time 0 - last; conditions: in vivo
# Method in brief: (§6)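 Rats (n = 3/group) dosed via lateral tail vein, 5 mg/kg in 100% saline. Serial tail-vein blood into heparinized tubes at 30 min and 1, 2, 3, 4, 5, 6, 8 and 24 h. Plasma separated by centrifugation, proteins precipitated with acetonitrile, analysed by LC/MS.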
# [16] = AUC (0 to infinity) in Sprague-Dawley rat at 80 mg/kg, po administered through gavage by LC-MS/MS analysis; type: ADME, organism-based; design: dose 80 mg/kg, route oral, time infinity; conditions: in vivo; method in brief: as §5
# [17] = AUC (0 to infinity) in Sprague-Dawley rat at 5 mg/kg, iv by LC-MS/MS analysis; type: ADME, organism-based; design: dose 5 mg/kg, time infinity, route intravenous; conditions: in vivo; method in brief: as §6
# [18] = Oral bioavailability in Sprague-Dawley rat at 80 mg/kg administered through gavage by LC-MS/MS analysis; type: ADME, organism-based; conditions: in vivo; method in brief: as §4
# [19] = target: T1, 5-hydroxytryptamine receptor 1A (Rattus norvegicus) (UniProt P19327); assay: Displacement of [3H]-8-OH-DPAT from 5HT1A receptor in rat cerebral cortex at 1 uM after 30 mins by liquid scintillation counting analysis; type: tissue-based
# T1 sequence (whole entry): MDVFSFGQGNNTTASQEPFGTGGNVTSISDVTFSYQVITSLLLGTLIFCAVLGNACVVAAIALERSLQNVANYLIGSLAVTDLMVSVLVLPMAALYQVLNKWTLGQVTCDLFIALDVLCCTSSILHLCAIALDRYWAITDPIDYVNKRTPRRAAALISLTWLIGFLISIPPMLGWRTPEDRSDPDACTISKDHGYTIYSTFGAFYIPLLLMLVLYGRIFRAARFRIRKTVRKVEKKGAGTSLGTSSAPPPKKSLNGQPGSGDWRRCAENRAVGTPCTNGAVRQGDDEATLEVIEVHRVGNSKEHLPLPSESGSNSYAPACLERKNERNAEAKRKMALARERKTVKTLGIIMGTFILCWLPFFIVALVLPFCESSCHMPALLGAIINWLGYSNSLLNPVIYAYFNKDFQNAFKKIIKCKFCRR
# [20] = target: 5-hydroxytryptamine receptor 2A (Rattus norvegicus) (UniProt P14842); assay: Displacement of [3H]-ketanserin from 5HT2A receptor in rat cerebral cortex at 1 uM after 15 mins by liquid scintillation counting analysis; type: tissue-based
# [21] = target: Cannabinoid receptor 2 (Homo sapiens) (UniProt P34972); assay: Displacement of [3H]-CP-55940 from human CB2 receptor expressed in HEK cells at 1 uM after 90 mins by liquid scintillation counting analysis; type: cell-based; conditions: HEK293
# [22] = target: Glutamate NMDA receptor (Rattus norvegicus) (UniProt P35439+Q00959+Q00960+Q00961+Q62645+Q8VHN2+Q9R1M7); assay: Displacement of [3H]-glycine from NMDA receptor in rat hippocampal membrane at 1 uM after 30 mins by liquid scintillation counting analysis; type: cell membranes; conditions: Hippocampus
# [23] = target: Transient receptor potential cation channel subfamily V member 1 (Homo sapiens) (UniProt Q8NER1); assay: Inhibition of human TRPV-1 expressed in HEK293 cells at 1 uM by whole cell patch clamp method; type: cell-based
# Sequence of Transient receptor potential cation channel subfamily V member 1 (Homo sapiens) (Q8NER1 whole entry): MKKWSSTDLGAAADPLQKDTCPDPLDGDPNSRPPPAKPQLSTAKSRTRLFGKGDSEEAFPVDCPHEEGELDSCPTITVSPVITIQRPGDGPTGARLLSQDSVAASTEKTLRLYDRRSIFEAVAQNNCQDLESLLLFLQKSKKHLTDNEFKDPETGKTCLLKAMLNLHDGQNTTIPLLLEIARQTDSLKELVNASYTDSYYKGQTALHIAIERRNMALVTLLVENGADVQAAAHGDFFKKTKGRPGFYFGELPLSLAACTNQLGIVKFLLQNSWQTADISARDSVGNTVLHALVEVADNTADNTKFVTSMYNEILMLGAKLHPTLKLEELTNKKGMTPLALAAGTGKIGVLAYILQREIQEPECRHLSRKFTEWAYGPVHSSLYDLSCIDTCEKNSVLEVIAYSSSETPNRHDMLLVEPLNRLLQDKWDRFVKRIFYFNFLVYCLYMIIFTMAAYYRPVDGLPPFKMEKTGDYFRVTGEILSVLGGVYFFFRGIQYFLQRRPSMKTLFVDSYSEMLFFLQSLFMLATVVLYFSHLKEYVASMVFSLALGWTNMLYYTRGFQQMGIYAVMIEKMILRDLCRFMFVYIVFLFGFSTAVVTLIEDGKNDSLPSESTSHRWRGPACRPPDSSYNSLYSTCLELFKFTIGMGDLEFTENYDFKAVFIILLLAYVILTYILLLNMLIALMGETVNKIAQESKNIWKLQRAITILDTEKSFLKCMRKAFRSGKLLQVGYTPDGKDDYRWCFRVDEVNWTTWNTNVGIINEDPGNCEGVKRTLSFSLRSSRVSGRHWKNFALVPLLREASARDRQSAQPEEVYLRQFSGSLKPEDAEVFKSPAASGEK
# Sequence of 5-hydroxytryptamine receptor 2A (Rattus norvegicus) (P14842 whole entry): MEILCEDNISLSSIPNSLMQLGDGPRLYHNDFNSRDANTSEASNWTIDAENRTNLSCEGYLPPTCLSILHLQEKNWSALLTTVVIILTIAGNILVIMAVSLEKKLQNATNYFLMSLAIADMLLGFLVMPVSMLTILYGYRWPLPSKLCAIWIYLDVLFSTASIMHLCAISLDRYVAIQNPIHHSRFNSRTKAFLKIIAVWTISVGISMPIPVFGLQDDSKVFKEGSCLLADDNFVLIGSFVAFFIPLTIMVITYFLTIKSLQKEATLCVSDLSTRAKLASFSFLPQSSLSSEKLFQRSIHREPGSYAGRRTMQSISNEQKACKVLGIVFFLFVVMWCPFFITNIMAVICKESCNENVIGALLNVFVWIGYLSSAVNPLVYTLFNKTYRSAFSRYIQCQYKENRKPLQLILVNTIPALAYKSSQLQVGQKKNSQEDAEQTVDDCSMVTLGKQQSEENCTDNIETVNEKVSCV
# Sequence of Cannabinoid receptor 2 (Homo sapiens) (P34972 whole entry): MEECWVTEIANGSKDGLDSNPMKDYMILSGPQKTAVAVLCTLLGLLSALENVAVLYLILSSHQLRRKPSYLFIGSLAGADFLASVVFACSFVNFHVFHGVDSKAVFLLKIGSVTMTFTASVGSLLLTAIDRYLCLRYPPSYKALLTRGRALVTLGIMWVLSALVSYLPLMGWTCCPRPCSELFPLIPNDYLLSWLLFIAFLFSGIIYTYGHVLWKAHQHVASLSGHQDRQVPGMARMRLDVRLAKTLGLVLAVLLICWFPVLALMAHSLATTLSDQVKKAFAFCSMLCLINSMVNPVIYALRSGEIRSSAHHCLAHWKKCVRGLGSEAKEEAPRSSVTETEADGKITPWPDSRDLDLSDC
structure (smiles),measurement,setting,value
O=c1ccc(OCCCN2CCCCC2)nn1-c1ccc(Cl)c(Cl)c1,Time,Mus musculus [1],45.88 s
same,Time,Mus musculus [2],41.16 s
same,ED50,Rattus norvegicus [3],51.9 mg/kg
same,ED50,Rattus norvegicus [4],40.3 mg/kg
same,ED50,Rattus norvegicus [5],18.6 mg/kg
same,ED50,Rattus norvegicus [6],16.9 mg/kg
same,Activity,Rattus norvegicus [7],Non-toxic
same,Activity,Rattus norvegicus [8],Non-toxic
same,Activity,Mus musculus [9],22826.6 mm
same,Activity,Mus musculus [10],18282.4 mm
same,Activity,Mus musculus [11],16458.3 mm
same,Tmax,[12],19.8 min
same,clearance,[13],49.3 mL/min/kg
same,AUC(0-t),[14],11700 ng·h/mL
same,AUC(0-t),[15],931 ng·h/mL
same,AUC(0-inf),[16],13400 ng·h/mL
same,AUC(0-inf),[17],956 ng·h/mL
same,bioavailability,[18],87.5%
same,inhibition,[19],< 50%
same,inhibition,[20],< 50%
same,inhibition,[21],< 50%
same,inhibition,[22],< 50%
same,inhibition,[23],< 50%
